ChEMBL document CHEMBL3044755, “5-Methyl-1,2,3-thiadiazoles synthesized via ugi reaction and their fungicidal and antiviral activities” (J Agric Food Chem, 2010)

What was measured:
Format in all cases: functional
[1] = test system: Thanatephorus cucumeris; assay: Fungicidal activity against Thanatephorus cucumeris at 50 ug/ml by growth inhibition method; settings: read-out: GI
Summary of the method: (§1)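 Mycelial growth inhibition on potato dextrose agar. The panel covered Alternaria solani, Botrytis cinerea, Cercospora arachidicola, C. beticola, Colletotrichum lagenarium, Fusarium oxysporum, Gibberella zeae, Puccinia triticina, Phytophthora infestans, Physalospora piricola, Pellicularia sasakii and Rhizoctonia solani.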

[2] = test system: Botryosphaeria berengeriana; assay: Fungicidal activity against Botryosphaeria berengeriana at 50 ug/ml by growth inhibition method; settings: read-out: GI; summary of the method: as §1
[3] = test system: Phytophthora infestans; assay: Fungicidal activity against Phytophthora infestans at 50 ug/ml by growth inhibition method; settings: read-out: GI; summary of the method: as §1
[4] = test system: Fusarium oxysporum; assay: Fungicidal activity against Fusarium oxysporum at 50 ug/ml by growth inhibition method; settings: read-out: GI; summary of the method: as §1
[5] = test system: Fusarium graminearum; assay: Fungicidal activity against Fusarium graminearum at 50 ug/ml by growth inhibition method; settings: read-out: GI; summary of the method: as §1
[6] = test system: Colletotrichum lagenaria; assay: Fungicidal activity against Colletotrichum lagenaria at 50 ug/ml by growth inhibition method; settings: read-out: GI; summary of the method: as §1
[7] = test system: Cercospora beticola; assay: Fungicidal activity against Cercospora beticola at 50 ug/ml by growth inhibition method; settings: read-out: GI; summary of the method: as §1
[8] = test system: Mycosphaerella arachidis; assay: Fungicidal activity against Mycosphaerella arachidis at 50 ug/ml by growth inhibition method; settings: read-out: GI; summary of the method: as §1
[9] = test system: Alternaria solani; assay: Fungicidal activity against Alternaria solani at 50 ug/ml by growth inhibition method; settings: read-out: GI; summary of the method: as §1
[10] = test system: Botrytis cinerea; assay: Fungicidal activity against Botryotinia fuckeliana at 50 ug/ml by growth inhibition method; settings: read-out: GI; summary of the method: as §1
[11] = test system: Tobacco mosaic virus; assay: In vitro antiviral activity against Tobacco mosaic virus (TMV) infected tobacco leaves at 100 ug/ml
[12] = test system: Tobacco mosaic virus; assay: In vitro antiviral activity against Tobacco mosaic virus (TMV) infected tobacco leaves at 500 ug/ml
[13] = test system: Rhizoctonia solani; assay: Fungicidal activity against Rhizoctonia solani at 50 ug/ml by growth inhibition method; settings: read-out: GI; summary of the method: as §1
[14] = test system: Puccinia triticina; assay: Fungicidal activity against Puccinia triticina at 50 ug/ml by growth inhibition method; settings: read-out: GI; summary of the method: as §1

SMILES	inhibition of growth at 50 µg/mL [1] [%]	inhibition of growth at 50 µg/mL [2] [%]	inhibition of growth at 50 µg/mL [3] [%]	inhibition of growth at 50 µg/mL [4] [%]	inhibition of growth at 50 µg/mL [5] [%]	inhibition of growth at 50 µg/mL [6] [%]	inhibition of growth at 50 µg/mL [7] [%]	inhibition of growth at 50 µg/mL [8] [%]	inhibition of growth at 50 µg/mL [9] [%]	inhibition of growth at 50 µg/mL [10] [%]	inhibition at 100 µg/mL [11] [%]	inhibition at 500 µg/mL [12] [%]	inhibition of growth at 50 µg/mL [13] [%]	inhibition of growth at 50 µg/mL [14] [%]
Cc1ccc(N(C(=O)c2nnsc2C)C(C(=O)NC(C)C)c2ccccc2F)cc1Cl (stereo not drawn)	67	33	15	21	37	10	25	21	40	73	32	34		
Cc1ccc(N(C(=O)c2nnsc2C)C(C(=O)NC(C)C)c2ccccc2)cc1F (stereo not drawn)	0	0	38		27	14	0	9	13		5	15	2	0
Cc1ccc(N(C(=O)c2nnsc2C)C(C(=O)NC(C)C)c2ccc(F)cc2)cc1F (stereo not drawn)	0	0	0		27	0	25	0	0		18	51	22	0
Cc1ccc(N(C(=O)c2nnsc2C)C(C(=O)NC(C)C)c2cccc(C(F)(F)F)c2)cc1F (stereo not drawn)	4	8	0		36	14	25	27	0		19	51	22	14
Cc1ccc(N(C(=O)c2nnsc2C)C(C(=O)NC(C)C)c2ccccc2[N+](=O)[O-])cc1Cl (stereo not drawn)	31	39	24	14	12	10	8	5	26	60	19	59		
Cc1ccc(N(C(=O)c2nnsc2C)C(C(=O)NC(C)C)c2ccc(Cl)cc2)cc1F (stereo not drawn)	28	0	38		0	14	13	0	38		20	12	15	0
Cc1cccc(C(C(=O)NC(C)C)N(C(=O)c2nnsc2C)c2ccc(C)c(F)c2)c1 (stereo not drawn)	0	0	13		0	0	25	9	0		14	35	0	0
Cc1ccc(N(C(=O)c2nnsc2C)C(C(=O)NC2CCCCC2)c2ccc(Cl)cc2)cc1F (stereo not drawn)	0	0	6		0	0	13	18	0		8	14	22	0
Cc1ccc(N(C(=O)c2nnsc2C)C(C(=O)NC(C)C)c2ccccc2O)cc1Cl (stereo not drawn)	47	39	24	18	18	7	0	9	38	75	18	23		
